Jurkat tox 60K – cytotoxicity toward Jurkat T cells, primary screen, cytotoxicity control, cell-based, Jurkat E6.1, 60K MLSMR library; Jurkat E6.1 viability, ATP luminescence, 48 h; inhibition, % at 4 µM; actives 1.2% (n = 56,000);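 active means inhibition above the mean inhibition of all tested compounds plus 3 SD, cut at about 28% in these data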
HEK293 NFkB inh – inhibitors of PMA/ionomycin-induced NF-kB reporter, primary screen, antigen receptor NF-kB inhibitor project, cell-based, HEK-293 luciferase reporter, luminescence; inhibition, % at 3 µM; HEK-293 NF-kB luciferase reporter; actives 0.21% (n = 62,000);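 active means inhibition above the mean of all tested compounds plus 3 SD, cut at about 40% in these data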
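System – HEK-293 cells with stable firefly luciferase reporter driven by four HIV NF-kB elements · Doses – one dose, 3 µM · Schedule – 1 h compound pre-incubation, 16 h PMA/ionomycin at 37 °C · Technique – luminescence from luciferase substrate reagent · Measure – percent inhibition normalized per plate to DMSO and reference-inhibitor controls · Replicates – tested once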
mHtt clearance – clearance of mutant huntingtin inclusions, primary screen, imaging, HeLa Exon1htt(103Q)mCFP, confocal imaging; aggregate imaging; zero = plate's median compound well; inhibition, % at 1.5 µM; actives 0.42% (n = 47,000); AID 853, 2007;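 active means inhibition of aggregate fluorescence above about 70%, also judged a hit by eye on the cell image, limit read from the data, passing the limit was not always enough; inconclusive means no rule stated for this call; inactive means not judged a hit on image review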;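 further: cells exposed to compound for three days before fixation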
SK-BR-3 tox 24h – SK-BR-3 proliferation inhibitors, primary screen, cell-based, human, 24 h. viability, % at 10 µM. SK-BR-3 viability, CellTiter-Glo ATP luminescence; stronger effect = lower value. actives 0.47% (n = 41,000);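 active means viability at or below the median of all test compounds minus 3 SD, in both replicates if run twice, cut at about 45% in these data; inconclusive means duplicate replicates that disagree with each other; inactive means viability above that cutoff in every replicate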
Her2 expr inh – inhibitors of Her2 protein expression, primary screen, SKBR-3 cells, AlphaScreen, 66K library; Receptor tyrosine-protein kinase erbB-2 (Homo sapiens), P04626; SKBR-3 HER2 protein level, 18-24 h; stronger effect = lower value; HER2 level % of control, % at 10 µM; actives 0.69% (n = 65,000);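 active means HER2 level under 5% of the carrier-only control; inconclusive means no clear call, values can overlap the other calls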
Target sequence (P04626 whole entry, looked up): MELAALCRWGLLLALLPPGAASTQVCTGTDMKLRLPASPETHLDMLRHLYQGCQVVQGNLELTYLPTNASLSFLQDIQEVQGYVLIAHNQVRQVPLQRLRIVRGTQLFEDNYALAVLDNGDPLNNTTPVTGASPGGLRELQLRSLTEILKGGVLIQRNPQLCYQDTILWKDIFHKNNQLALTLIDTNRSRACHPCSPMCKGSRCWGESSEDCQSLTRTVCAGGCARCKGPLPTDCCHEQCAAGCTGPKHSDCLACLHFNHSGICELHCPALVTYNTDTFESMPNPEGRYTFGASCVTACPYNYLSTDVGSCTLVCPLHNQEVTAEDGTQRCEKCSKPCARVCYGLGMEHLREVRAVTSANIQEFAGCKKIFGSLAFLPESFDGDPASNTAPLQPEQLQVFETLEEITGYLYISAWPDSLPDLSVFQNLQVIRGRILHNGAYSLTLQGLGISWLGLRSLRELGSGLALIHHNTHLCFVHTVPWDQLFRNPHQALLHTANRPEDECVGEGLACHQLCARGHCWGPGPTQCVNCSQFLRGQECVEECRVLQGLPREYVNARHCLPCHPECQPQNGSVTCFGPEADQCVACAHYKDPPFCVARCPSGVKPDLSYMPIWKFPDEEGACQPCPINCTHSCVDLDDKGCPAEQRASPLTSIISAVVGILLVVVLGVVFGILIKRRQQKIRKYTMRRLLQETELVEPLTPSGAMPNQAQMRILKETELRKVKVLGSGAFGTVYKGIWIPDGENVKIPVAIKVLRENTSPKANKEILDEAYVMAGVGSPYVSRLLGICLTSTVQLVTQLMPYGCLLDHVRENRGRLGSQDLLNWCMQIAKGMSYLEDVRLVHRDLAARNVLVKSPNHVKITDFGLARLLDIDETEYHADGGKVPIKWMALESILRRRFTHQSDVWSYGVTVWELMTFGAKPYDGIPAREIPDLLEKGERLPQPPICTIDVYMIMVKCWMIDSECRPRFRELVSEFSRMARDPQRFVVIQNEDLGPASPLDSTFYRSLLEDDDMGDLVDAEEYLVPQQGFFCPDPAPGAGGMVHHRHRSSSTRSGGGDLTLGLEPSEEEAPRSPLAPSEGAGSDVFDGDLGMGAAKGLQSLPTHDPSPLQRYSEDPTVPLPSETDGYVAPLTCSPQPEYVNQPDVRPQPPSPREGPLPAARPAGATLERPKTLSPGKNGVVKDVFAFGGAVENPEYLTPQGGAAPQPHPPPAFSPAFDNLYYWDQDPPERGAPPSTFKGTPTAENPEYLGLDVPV
Large screens that a line does not name were inactive. An excerpt weighted towards active compounds, which were near 1.9% of everything screened.

Cc1noc(C)c1CSc1nnc2n(-c3ccccc3)c(=O)c3ccccc3n12	none (no result: mHtt clearance, SK-BR-3 tox 24h)
CCOc1cccc2cc(-c3nnc(-c4ccccc4)o3)c(=O)oc12	none (no result: mHtt clearance)
Cn1c(-c2ccccc2)cc2c3no[n+]([O-])c3ccc21	Jurkat tox 60K 78
COc1ccc(C(=O)C(CN2CCOCC2)c2ccccc2)cc1F (configuration not stated)	Jurkat tox 60K 95.5
O=S(=O)(/N=C/c1c(O)ccc2ccccc12)c1cccs1	none (no result: Jurkat tox 60K, HEK293 NFkB inh, SK-BR-3 tox 24h, Her2 expr inh)
O=C(c1ccc(C23CC4CC(CC(C4)C2)C3)o1)N1CCOCC1	none (no result: Her2 expr inh)
O=C(CSc1nnnn1-c1ccc2c(c1)OCCO2)Nc1nc2c(s1)CCCC2	mHtt clearance 77
COc1ccc(C2CC(=O)C(C=NCCN3CCN(C(C)=O)CC3)=C(O)C2)cc1OC (configuration not stated)	none (no result: mHtt clearance, SK-BR-3 tox 24h)
C=CCN=C(CC)C1=C(O)CCCC1=O	none
COc1ccccc1-c1nnc2sc(-c3cc4ccccc4o3)nn12	Jurkat tox 60K 86.7 (no result: mHtt clearance)
COc1ccccc1N1CCN(C(=O)C2c3ccccc3Oc3ccccc32)CC1	Jurkat tox 60K 70.3 (no result: mHtt clearance)
Cc1cccc(S(=O)(=O)C(C#N)c2nc3ccccc3nc2N2CCOCC2)c1 (configuration not stated)	none
CCC(=O)N1CCN(c2ccc(Cl)cc2NC(=O)c2ccc(Br)o2)CC1	none (no result: mHtt clearance)
COC(=O)/C(=C(/F)SCC(C)=O)C(F)(F)F	none (no result: Jurkat tox 60K, HEK293 NFkB inh, SK-BR-3 tox 24h, Her2 expr inh)
CS(=O)(=O)N(Cc1ccccc1)c1ccc(C(=O)NCc2cccnc2)cc1	none (no result: Jurkat tox 60K, HEK293 NFkB inh, SK-BR-3 tox 24h, Her2 expr inh)
CN(C)c1ccc(-c2nn3c(-c4ccccc4Cl)nnc3s2)cc1	Jurkat tox 60K 82.2 (no result: mHtt clearance)
CCCCNC(=O)Cc1coc2ccc3ccccc3c12	none (no result: Jurkat tox 60K, HEK293 NFkB inh, SK-BR-3 tox 24h, Her2 expr inh)
C=CCN=C(C)C1=C(O)CCC1=O	mHtt clearance 76.7 (no result: Jurkat tox 60K, HEK293 NFkB inh)
CCC1(CC)NC(=O)N(CC(=O)Nc2sc3c(c2C(N)=O)CCC3)C1=O	none (no result: mHtt clearance)
Cc1noc(C)c1CSc1nc2ccccc2c(=O)n1-c1ccc(F)cc1F	Jurkat tox 60K 91.7, mHtt clearance inconclusive (no result: SK-BR-3 tox 24h)
O=C1CC(NCc2ccccc2F)C(=O)N1c1ccccc1 (configuration not stated)	SK-BR-3 tox 24h 39 (no result: mHtt clearance)
Cc1ccccc1S(=O)(=O)Cc1ccc(C(=O)N2CC(C)CC(C)C2)o1 (configuration not stated)	mHtt clearance inconclusive (no result: SK-BR-3 tox 24h)
Cc1nnsc1C(=O)NC(C)C12CC3CC(CC(C3)C1)C2 (configuration not stated)	none (no result: Jurkat tox 60K, HEK293 NFkB inh, SK-BR-3 tox 24h, Her2 expr inh)
O=c1[nH]c(C2CCCN(S(=O)(=O)c3ccccc3)C2)nc2c1nnn2Cc1ccccc1F (configuration not stated)	SK-BR-3 tox 24h 31 (no result: mHtt clearance)
Cc1noc(C)c1C(=O)N1CCCc2ccccc21	none (no result: Jurkat tox 60K, HEK293 NFkB inh, SK-BR-3 tox 24h, Her2 expr inh)
COCCCNC(CC(=O)Nc1ccc(N(C)C)cc1)C(=O)O (configuration not stated)	none (no result: mHtt clearance)
Cc1cccc(N2CCN(C(=O)c3ccncc3)CC2)c1C	Jurkat tox 60K 60
COc1cc2nc(N3CCN(C(=O)c4ccco4)CC3)nc(N)c2cc1OC	SK-BR-3 tox 24h 43.9 (no result: Jurkat tox 60K, HEK293 NFkB inh, mHtt clearance)
Cc1cc(NC(=O)c2cc(-c3ccncc3)nc3c(C)cccc23)no1	Jurkat tox 60K 78.5
C=CCn1c(SCc2c(C)noc2C)nc2cc(C(=O)O)ccc2c1=O	Jurkat tox 60K 69.2 (no result: SK-BR-3 tox 24h)
OC12CCCCC1C(c1ccc3c(c1)OCO3)N(Cc1ccccc1F)CC2 (configuration not stated)	mHtt clearance 72.9
Cc1ccc(-n2ncc3c(=O)[nH]c(SC(C)C)nc32)cc1	none (no result: mHtt clearance, SK-BR-3 tox 24h)
Cc1noc(C)c1CSc1nc2ccccc2c(=O)n1-c1ccccc1	Jurkat tox 60K 88.6 (no result: SK-BR-3 tox 24h)
O=c1[nH]c(C2CCCN(S(=O)(=O)c3ccccc3)C2)nc2c1nnn2Cc1ccccc1 (configuration not stated)	none (no result: SK-BR-3 tox 24h)
COc1ccc(OC)c(C(O)c2coc3ccc(O)c(CN4CCOCC4)c23)c1 (configuration not stated)	none (no result: Jurkat tox 60K, HEK293 NFkB inh, mHtt clearance)
C=CCn1c(SCc2c(C)noc2C)nc2ccccc2c1=O	none (no result: Jurkat tox 60K, HEK293 NFkB inh, SK-BR-3 tox 24h, Her2 expr inh)
Cc1cc(NC(=O)CCCSc2nc(-c3ccco3)cc(C(F)(F)F)n2)no1	none (no result: mHtt clearance)
CCOC(=O)Cn1c(=O)n(Cc2ccco2)c(=O)c2ccc(C(=O)NC3CCCC3)cc21	none (no result: Jurkat tox 60K, HEK293 NFkB inh, SK-BR-3 tox 24h, Her2 expr inh)
O=c1cc(N2CCOCC2)[nH]c(=O)n1-c1ccc(Br)cc1	none (no result: SK-BR-3 tox 24h)
CCOc1ccc(-c2cc(CCCC(=O)Nc3cccc(OC)c3)no2)cc1	Jurkat tox 60K 90.6 (no result: mHtt clearance, SK-BR-3 tox 24h)

Source: PubChem BioAssay
